Sampled rows, rich in hits. Any-hit rate of the full collection: about 5.3%.
CSC inhib: cancer stem cell viability inhibitors, primary screen, luminescence; hit rate 1.1% among 300,000; inhibition, % at 7.5 µM; cancer stem cell-like cells viability; AID 2717, 2010; in the data active = inhibition above about 75%; inconclusive = no clear call, values can overlap the other calls; tested in HMLE shEcad cells
Mdm2 MdmX PPI: inhibitors of human Mdm2-MdmX association, primary screen, cell-based, luminescence, split luciferase, SaOS-2, uHTS | SaOS-2 split-luciferase Mdm2/MdmX complementation | AID 485346, 2010 | hit rate 3% among 330,000 | inhibition, % at 8 µM;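 active = inhibition of at least 50% at 8 µM in the primary screen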
T cruzi inh: inhibitors of intracellular T. cruzi growth, primary screen, luminescence, NIH3T3 host cells | AID 1885, 2009 | T. cruzi beta-gal in NIH3T3, 90 h | inhibition, % (concentration not given with the values) | hit rate 1.4% among 300,000;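 active = mean inhibition across valid replicates above about 55%, limit read from the data; inconclusive = mean below that limit but half or more replicates reach it; inactive = mean below it, under half of replicates reach it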;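 also: signal also drops with host cell toxicity which is not excluded here; 0% = plate median of DMSO wells and 100% = zero luminescence signal; higher percent means less beta-gal luminescence so fewer parasites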
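compound dosing = single 50 nL compound addition per well in DMSO | material = NIH/3T3 host cells with β-galactosidase reporter T. cruzi | input = 5,000 host fibroblasts per well | timing = ≥90 h infection period, 3 h prior cell attachment | read-out basis = percent inhibition of parasite-derived β-gal signal | detection = GalScreen β-gal luminescence, detergent lysis, 60 min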
NALP3 yeast inh: NALP3 inflammasome inhibitors in reconstituted yeast, primary screen, luminescence, uHTS | Yeast reconstituted NLRP3/ASC/caspase-1, beta-gal luminescence, 24 h | inhibition, % at 10 µM | hit rate 0.39% among 330,000;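 active = inhibition of 50% or more; inactive = inhibition below 50%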;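 also: plate controls were induced DMSO wells for no effect and uninduced yeast grown without galactose for full effect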
Calb FLC: C. albicans growth inhibition with fluconazole, primary screen, CaCi-2 strain, Alamar Blue fluorescence. C. albicans CaCi-2 (fluconazole-resistant clinical isolate) + fluconazole, 48 h. growth inhibition, % (no concentration beside the values). hit rate 0.57% among 300,000. AID 1979, 2009;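 active = growth inhibition above about 58% in most replicates, limit read from the data, passing the limit was not always enough; inconclusive = exactly half the replicates above a set limit; inactive = most replicates below a set limit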;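 also: all wells also contain fluconazole at 8 µg/ml as a sub-toxic cotreatment; 0% = median of DMSO wells and 100% = median of geldanamycin control wells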
Beta cell apopt: inhibitors of cytokine-induced beta cell apoptosis, primary screen, luminescence | INS-1E cytokine-induced death, ATP luminescence, 48 h; percent of positive-control rescue, neutral wells zero | protection from apoptosis, % (no concentration beside the values) | hit rate 0.8% among 300,000;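 active = Every replicate reaches about 75%, or at least half do and their mean reaches it too, limit read from the data; inconclusive = At least half of replicates reach the limit but their mean does not; inactive = Under half of replicates reach the limit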;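 also: 0% = cytokine-treated negative control wells and 100% = positive control rescue; higher means more ATP so stronger rescue from cytokine killing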
Numbers without * were called inactive; ? = inconclusive; · = no result given.

SMILES	CSC inhib	Mdm2 MdmX PPI	T cruzi inh	NALP3 yeast inh	Calb FLC	Beta cell apopt
COc1ccc(C2CC(C)(c3ccc(OC)cc3)Nc3ccccc3N2)cc1 (configuration not stated)	24	0	29	30	5	9
COc1ccc(N/C=C/C(=O)c2ccc(OC)c(OC)c2)cc1	11	29	-8	8	4	·
C/C(=N/NC(=O)CNC(=O)c1cccs1)c1ccc(Cl)cc1	9	-6	-12	12	-33	-2
Cc1cc(C)cc(NC(=O)/C=C/c2ccc([N+](=O)[O-])s2)c1	18	·	47	·	4	-1
COc1ccc(CCNC(=O)[C@H](C)NC(=O)N2CCn3c2nc2ccccc23)cc1OC	-7	-3	-5	7	6	-3
CCCCCCSc1cc(-c2nc3ccc(Cl)cn3c2NCCCC)ccc1OC	34	30	37	8	-7	38
CN(C)c1cc[n+](CC(=O)Nc2ccc(Oc3ccccc3)cc2)cc1	-5	45	47	8	-3	91*
CCOc1cc(N2CCOCC2)c(OCC)cc1NC(=O)COC(=O)COc1cc(C)cc(C)c1	-3	10	-2	14	4	2
COc1ccc(/C=C/C(=O)O)cc1COc1cccc(C)c1	-1	3	-22	15	1	7
CCOCC(=O)Nc1cc([N+](=O)[O-])ccc1C	-11	26	6	-7	14	-1
O=C(COc1cccc(C(F)(F)F)c1)N1CCN(c2ccc(O)cc2)CC1	78*	-7	-6	0	15	3
CN(CC1CCCN(CCc2cccc(C(F)(F)F)c2)C1)C(=O)c1ccco1 (configuration not stated)	8	-18	60*	15	-1	-2
CC(N)C(=O)NC(C(=O)N1CCCC1C(=O)NC(c1ccccc1)c1ccccc1)C(C)C (configuration not stated)	1	-10	·	21	·	4
COc1cc(-c2nnc(NC(=O)c3ccc(S(=O)(=O)N4CCOCC4)cc3)o2)cc(OC)c1OC	18	32	-23	-6	90*	86*
CCCCCCCC[n+]1c(C)n(-c2ccccc2)c2ccc(NC(C)=O)cc21	-2	-6	65*	-3	?	102*
COc1ccc2c(c1)sc(=N)n2C	-12	21	72*	8	-9	50
N#Cc1cnn(-c2ccccc2)c1NC(=O)CN1CCOCC1	-5	18	-11	5	-9	-3
CCCCCCOc1ccc(OC(=O)c2ccncc2)cc1	95*	22	29	-3	2	4
CCCCCCSc1ccc([C@H]2N[C@@](Cc3ccccc3)(C(=O)OC)[C@H]3C(=O)N(C)C(=O)[C@@H]23)cc1	22	48	48	12	-6	99*
Nc1ccc(C(=O)N/N=C/c2sc(N3CCOCC3)nc2-c2ccccc2)cc1	4	-3	9	9	5	5
CC[C@]12c3[nH]c4ccc(Cl)cc4c3CCN1C(=O)[C@@H](CC(=O)NCc1ccc(OC)c(OC)c1)C[C@@H]2C(=O)N1CCN(C(=O)C2CC2)CC1	·	13	·	·	·	·
CC(C)C(NS(=O)(=O)/C=C/c1ccccc1)C(=O)NCc1ccc(F)cc1 (configuration not stated)	·	-21	12	11	-5	-5
O=C(Nc1nc2c(F)cc(F)cc2s1)c1ccccn1	42	25	61*	-6	10	93*
COc1cc(C(=O)NCc2nnc(SCC(=O)Nc3cccc(C(F)(F)F)c3)o2)cc(OC)c1OC	-6	9	-13	19	-1	0
CSCCC(NS(=O)(=O)c1ccc(Cl)cc1)C(=O)OCc1c(Cl)cccc1Cl (configuration not stated)	-1	20	-5	11	-5	5
CCCCOC(=O)Nc1nnc(C(C)C)s1	-22	-30	64*	8	-12	-2
Cc1ccccc1NC(=O)/C=C/c1ccc([N+](=O)[O-])s1	98*	·	-10	·	?	120*
Oc1cccc(/C=N/N(Cc2ccccc2)c2ccccc2)c1	87*	14	-3	-11	-4	-1
Cc1cc(/C=C2/SC(=S)N(c3ccc([N+](=O)[O-])cc3)C2=O)c(C)n1-c1cccnc1	28	32	59*	29	44	106*

Bioassay records (PubChem)
